Activity calls are given as the source filed them. No cut-off for these calls is given here.
Key:
[1] = system: DU-145; test: Cytotoxicity against human DU145 cells after 96 hrs by Cell-Titer Blue assay; type: functional, cell-based; conditions: DU-145, 96 h
[2] = system: K562; test: Cytotoxicity against human K562 cells after 96 hrs by Cell-Titer Blue assay; type: functional, cell-based; conditions: K562, 96 h
[3] = biological target: Cyclin-dependent kinase 1/cyclin B1 (Homo sapiens, UniProt P06493); test: Inhibition of CDK1/cyclinB (unknown origin); type: protein-complex assay
Sequence of Cyclin-dependent kinase 1/cyclin B1 (P06493 whole entry): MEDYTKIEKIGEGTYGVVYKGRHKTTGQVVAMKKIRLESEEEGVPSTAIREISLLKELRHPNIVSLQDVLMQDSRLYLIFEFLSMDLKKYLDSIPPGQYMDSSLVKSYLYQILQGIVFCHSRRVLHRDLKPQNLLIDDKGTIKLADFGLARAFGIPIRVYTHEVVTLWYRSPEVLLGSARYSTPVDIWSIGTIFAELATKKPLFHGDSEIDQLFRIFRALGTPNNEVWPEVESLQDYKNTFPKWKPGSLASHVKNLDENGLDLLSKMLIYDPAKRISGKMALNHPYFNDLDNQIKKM
Sequence of Cyclin-dependent kinase 1/cyclin B1 (P14635 whole entry, further chain): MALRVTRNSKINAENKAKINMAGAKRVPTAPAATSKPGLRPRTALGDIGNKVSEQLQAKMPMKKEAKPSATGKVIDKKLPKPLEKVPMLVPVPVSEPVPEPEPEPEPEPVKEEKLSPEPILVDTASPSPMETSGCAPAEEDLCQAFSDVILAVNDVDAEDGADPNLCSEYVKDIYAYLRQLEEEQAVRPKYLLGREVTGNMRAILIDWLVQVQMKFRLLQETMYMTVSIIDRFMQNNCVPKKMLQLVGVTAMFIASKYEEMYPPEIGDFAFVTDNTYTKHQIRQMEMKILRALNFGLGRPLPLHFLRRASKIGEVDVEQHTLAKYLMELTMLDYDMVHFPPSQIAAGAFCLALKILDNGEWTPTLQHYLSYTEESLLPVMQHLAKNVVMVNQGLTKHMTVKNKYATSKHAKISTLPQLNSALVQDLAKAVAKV

[4] = biological target: Cyclin-dependent kinase 2/cyclin E1 (Homo sapiens, UniProt P24941); test: Inhibition of CDK2/cyclinE (unknown origin); type: protein-complex assay
[5] = biological target: Phosphatidylinositol 4,5-bisphosphate 3-kinase catalytic subunit delta isoform (Homo sapiens, UniProt O00329); test: Inhibition of PI3Kdelta (unknown origin)
Sequence of Phosphatidylinositol 4,5-bisphosphate 3-kinase catalytic subunit delta isoform (O00329 whole entry, canonical isoform): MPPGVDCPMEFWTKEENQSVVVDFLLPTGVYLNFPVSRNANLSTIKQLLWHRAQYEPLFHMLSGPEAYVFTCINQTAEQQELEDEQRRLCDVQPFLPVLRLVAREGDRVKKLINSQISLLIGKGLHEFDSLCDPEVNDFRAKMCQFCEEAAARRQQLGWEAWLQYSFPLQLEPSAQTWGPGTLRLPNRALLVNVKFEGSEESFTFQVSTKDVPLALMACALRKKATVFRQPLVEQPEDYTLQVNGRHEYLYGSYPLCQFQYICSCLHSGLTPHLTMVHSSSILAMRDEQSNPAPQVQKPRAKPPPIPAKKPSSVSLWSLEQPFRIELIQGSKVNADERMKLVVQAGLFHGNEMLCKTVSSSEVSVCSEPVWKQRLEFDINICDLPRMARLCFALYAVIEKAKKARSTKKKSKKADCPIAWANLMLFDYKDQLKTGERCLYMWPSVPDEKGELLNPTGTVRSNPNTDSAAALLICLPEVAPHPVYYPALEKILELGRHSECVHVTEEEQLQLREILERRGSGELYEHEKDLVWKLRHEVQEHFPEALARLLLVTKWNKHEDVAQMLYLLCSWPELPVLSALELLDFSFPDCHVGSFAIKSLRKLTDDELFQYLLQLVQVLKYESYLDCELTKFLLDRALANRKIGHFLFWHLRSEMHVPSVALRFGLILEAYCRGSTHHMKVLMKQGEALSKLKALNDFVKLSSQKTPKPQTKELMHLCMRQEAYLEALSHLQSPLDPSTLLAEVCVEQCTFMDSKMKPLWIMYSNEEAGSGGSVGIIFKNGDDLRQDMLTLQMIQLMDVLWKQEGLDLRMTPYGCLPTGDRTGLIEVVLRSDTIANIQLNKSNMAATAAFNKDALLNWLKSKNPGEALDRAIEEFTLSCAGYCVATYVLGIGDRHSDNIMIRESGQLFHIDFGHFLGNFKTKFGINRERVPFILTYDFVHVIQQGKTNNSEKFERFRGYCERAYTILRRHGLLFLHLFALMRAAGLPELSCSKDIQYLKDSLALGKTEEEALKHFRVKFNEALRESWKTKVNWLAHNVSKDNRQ

[6] = system: MCF7; test: Cell cycle arrest in human MCF7 cells assessed as accumulation at G1 phase at 0.5 to 1 uM after 24 hrs by propidium iodide staining-based flow cytometric analysis; type: functional
Summary of the method: (§1)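 Cells plated at 1.0 × 10^6 per dish, then treated 24 h later with increasing concentrations for 24 h. Floating and adherent cells were pooled, PBS-washed and fixed in ice-cold 70% ethanol for at least 24 h. They were then stained with propidium iodide plus RNase A for 30 min at 37 °C. Percentage of cells in each phase was read by flow cytometry.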

[7] = biological target: T1, Cyclin-dependent kinase 4/cyclin D1 (Homo sapiens) (UniProt P11802+P24385); test: Inhibition of recombinant CDK4/cyclinD1 in human MDA-MB-231 cells assessed as inhibition of retinoblastoma phosphorylation at Ser780 at 0.5 to 5 uM after 24 hrs by Western blotting analysis; type: cell-based
Summary of the method: (§2)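 Breast carcinoma cells were given increasing concentrations for 24 h. Total lysates (100 μg, 10% SDS-PAGE) were immunoblotted with antibodies against Ser780-phosphorylated and non-phosphorylated RB. Bands were read on an infrared scanning system.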

[8] = system: MDA-MB-231; test: Cell cycle arrest in human MDA-MB-231 cells assessed as accumulation at G1 phase at 0.5 to 1 uM after 24 hrs by propidium iodide staining-based flow cytometric analysis; type: functional; summary of the method: as §1
[9] = system: MDA-MB-231; test: Induction of apoptosis in human MDA-MB-231 cells assessed as PARP cleavage at 1 to 10 uM after 24 hrs by Western blotting analysis; type: functional, cell-based
[10] = system: MCF7; test: Cell cycle arrest in human MCF7 cells assessed as accumulation at sub-G1 phase at 0.5 to 1 uM after 48 hrs by propidium iodide staining-based flow cytometric analysis; type: functional
[11] = biological target: T1, Cyclin-dependent kinase 4/cyclin D1 (Homo sapiens); test: Inhibition of recombinant CDK4/cyclinD1 in human MCF7 cells assessed as inhibition of retinoblastoma phosphorylation at Ser780 at 0.5 to 5 uM after 24 hrs by Western blotting analysis; type: cell-based; summary of the method: as §2
[12] = system: MDA-MB-231; test: Cell cycle arrest in human MDA-MB-231 cells assessed as accumulation at sub-G1 phase at 0.5 to 1 uM after 48 hrs by propidium iodide staining-based flow cytometric analysis; type: functional
[13] = biological target: NUAK family SNF1-like kinase 1 (Homo sapiens, UniProt O60285); test: Inhibition of ARK5 (unknown origin)
Sequence of NUAK family SNF1-like kinase 1 (O60285 whole entry): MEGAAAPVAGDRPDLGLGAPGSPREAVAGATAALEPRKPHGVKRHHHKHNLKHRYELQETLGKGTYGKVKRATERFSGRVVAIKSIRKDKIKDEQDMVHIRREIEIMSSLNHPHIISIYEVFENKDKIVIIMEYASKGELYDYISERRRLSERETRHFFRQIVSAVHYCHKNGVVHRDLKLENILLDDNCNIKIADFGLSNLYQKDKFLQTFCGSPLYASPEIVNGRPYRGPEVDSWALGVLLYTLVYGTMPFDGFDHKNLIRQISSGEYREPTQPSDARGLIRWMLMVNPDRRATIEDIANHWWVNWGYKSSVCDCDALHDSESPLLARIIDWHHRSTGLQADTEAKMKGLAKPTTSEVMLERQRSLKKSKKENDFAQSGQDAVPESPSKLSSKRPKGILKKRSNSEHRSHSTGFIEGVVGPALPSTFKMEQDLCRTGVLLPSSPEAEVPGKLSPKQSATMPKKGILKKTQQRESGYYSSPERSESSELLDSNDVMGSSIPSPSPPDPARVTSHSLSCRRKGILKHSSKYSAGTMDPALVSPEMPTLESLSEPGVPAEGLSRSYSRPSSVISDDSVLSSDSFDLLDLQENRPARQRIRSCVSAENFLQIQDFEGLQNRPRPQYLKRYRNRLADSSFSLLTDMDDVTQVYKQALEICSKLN

[14] = system: MCF7; test: Induction of apoptosis in human MCF7 cells assessed as PARP cleavage at 1 to 10 uM after 24 hrs by Western blotting analysis; type: functional, cell-based

SMILES	IC50 [1] [µM]	IC50 [2] [µM]	also measured
CCCn1c(=O)c(C#N)cc2cnc(Nc3ccc(N4CCN(C)CC4)cc3)nc21	15	5	–
Nc1ccc2c(=S)c3ccccc3[nH]c2c1	–	–	IC50 [3]: > 100 µM; IC50 [4]: > 100 µM
CN1CCN(c2ccc(Nc3ncc4cc(S(=O)(=O)c5ccc(Cl)cc5)c(=O)n(C5CCCC5)c4n3)cc2)CC1	15	5	–
COc1ccc(Nc2ncc3cc(C#N)c(=O)n(C4CCCC4)c3n2)cc1	25	75	–
N#Cc1cc2cnc(Nc3ccc4[nH]ccc4c3)nc2n(C2CCCC2)c1=O	5	5	–
COc1cc(Nc2ncc3cc(C#N)c(=O)n(C4CCCC4)c3n2)cc(OC)c1	15	15	–
COc1ccc(CS(=O)(=O)c2cc3cnc(Nc4ccc(N5CCN(C)CC5)cc4)nc3n(C3CCCC3)c2=O)cc1O	2	2	–
CN1CCN(c2ccc(Nc3ncc4cc(C(=O)Nc5ccc(Cl)cc5)c(=O)n(C5CCCC5)c4n3)cc2)CC1	30	5	–
COc1ccccc1Nc1ncc2cc(C#N)c(=O)n(C3CCCC3)c2n1	30	15	–
CCCCCn1c(=O)c(C#N)cc2cnc(Nc3ccc(N4CCN(C)CC4)cc3)nc21	1.5	0.75	–
N#Cc1ccnc(Nc2ncc3cc(C#N)c(=O)n(C4CCCC4)c3n2)c1	30	5	–
CN1CCN(c2ccc(N(C(=O)c3ccc(C(F)(F)F)cc3)c3ncc4cc(C#N)c(=O)n(C5CCCC5)c4n3)cc2)CC1	1	0.5	–
CCCCn1c(=O)c(C#N)cc2cnc(Nc3ccc(N4CCN(C)CC4)cc3)nc21	0.75	0.75	–
N#Cc1cc2cnc(N3CCN(c4ccc(C(F)(F)F)cn4)CC3)nc2n(C2CCCC2)c1=O	100	30	–
CN1CCN(c2ccc(Nc3ncc4cc(C#N)c(=O)[nH]c4n3)cc2)CC1	30	30	–
CCn1c(=O)c(C#N)cc2cnc(Nc3ccc(N4CCN(C)CC4)cc3)nc21	1.5	0.75	–
N#Cc1cc2cnc(Nc3cnc4ccccc4c3)nc2n(C2CCCC2)c1=O	5	5	–
COc1cc(Nc2ncc3cc(C#N)c(=O)n(C4CCCC4)c3n2)cc(OC)c1OC	5	2.5	–
CN1CCN(c2ccc(Nc3ncc4cc(S(=O)(=O)c5ccccc5)c(=O)n(C5CCCC5)c4n3)cc2)CC1	75	30	–
CN1CCN(c2ccc(Nc3ncc4cc(C#N)c(=O)n(C)c4n3)cc2)CC1	75	75	–
N#Cc1ccc(Nc2ncc3cc(C#N)c(=O)n(C4CCCC4)c3n2)cc1	5	75	–
COc1ccc(F)cc1Nc1ncc2cc(C#N)c(=O)n(C3CCCC3)c2n1	75	75	–
COc1ccc(Nc2ncc3cc(C#N)c(=O)n(C4CCCC4)c3n2)c(OC)c1	15	15	–

SMILES	IC50 [1] [µM]	IC50 [2] [µM]	also measured
N#Cc1cc2cnc(Nc3ccc(N4CCOCC4)cc3)nc2n(C2CCCC2)c1=O	15	5	–
CN1CCN(c2ccc(Nc3ncc4cc(S(=O)(=O)Cc5ccc(Cl)cc5)c(=O)n(C5CCCC5)c4n3)cc2)CC1	75	10	–
COc1ccc2cc(Nc3ncc4cc(C#N)c(=O)n(C5CCCC5)c4n3)ccc2n1	3	0.25	–
COc1ccc(Nc2ncc3cc(C#N)c(=O)n(C4CCCC4)c3n2)cc1OC	5	2	–
CC(C)n1c(=O)c(C#N)cc2cnc(Nc3ccc(N4CCN(C)CC4)cc3)nc21	2.5	2.5	–
N#Cc1cc2cnc(Nc3ccccc3O)nc2n(C2CCCC2)c1=O	15	15	–
N#Cc1cc2cnc(NCc3ccccc3)nc2n(C2CCCC2)c1=O	75	100	–
CN1CCN(c2ccc(Nc3ncc4cc(C#N)c(=O)n(C5CCCCC5)c4n3)cc2)CC1	50	1.5	–
COc1ccc(CS(=O)(=O)c2cc3cnc(Nc4ccc(N5CCN(C)CC5)cc4)nc3n(C3CCCC3)c2=O)cc1[N+](=O)[O-]	5	2	–
CN1CCN(c2ccc(Nc3ncc4cc([N+](=O)[O-])c(=O)n(C5CCCC5)c4n3)cc2)CC1	2.5	0.75	–
N#Cc1cc2cnc(Nc3ccccn3)nc2n(C2CCCC2)c1=O	3	0.5	–
N#Cc1cc2cnc(Nc3ccc(Cl)cc3)nc2n(C2CCCC2)c1=O	30	30	–
CN1CCN(c2ccc(Nc3ncc4cc(C(=O)Nc5ccc(F)cc5)c(=O)n(C5CCCC5)c4n3)cc2)CC1	30	15	–
N#Cc1cc2cnc(Nc3cccc4cccnc34)nc2n(C2CCCC2)c1=O	1	1	–
CN1CCN(c2ccc(Nc3ncc4cc(S(C)(=O)=O)c(=O)n(C5CCCC5)c4n3)cc2)CC1	5	5	–
CC(=O)N(c1ccc(N2CCN(C)CC2)cc1)c1ncc2cc(C#N)c(=O)n(C3CCCC3)c2n1	5	0.75	–
CN1CCN(c2ccc(Nc3ncc4cc(C#N)c(=O)n(C5CCCC5)c4n3)nc2)CC1	15	5	–
CN1CCN(c2ccc(Nc3ncc4cc(C#N)c(=O)n(C5CC5)c4n3)cc2)CC1	2.5	2.5	–
CC(=O)c1c(C)c2cnc(Nc3ccc(N4CCNCC4)cn3)nc2n(C2CCCC2)c1=O [PALBOCICLIB]	7.5	2	IC50 [5]: > 10 µM; Activity [6]: Active; inhibition [7]: Active; Activity [8]: Active; Activity [9]: inactive; Activity [10]: inactive; inhibition [11]: Active; Activity [12]: inactive; IC50 [13]: > 5 µM; Activity [14]: inactive
N#Cc1cc2cnc(Nc3cccc4[nH]ccc34)nc2n(C2CCCC2)c1=O	15	30	–
N#Cc1cc2cnc(Nc3ccc(N4CCOCC4)cn3)nc2n(C2CCCC2)c1=O	15	5	–
COc1cccc(Nc2ncc3cc(C#N)c(=O)n(C4CCCC4)c3n2)c1	0.5	5	–
